Assay results as given in article PMC10685179 (RSC Advances, 2023).
Converted amounts (≈) assume the structure as drawn. Like-named read-outs stand apart in the source and are kept apart here.

Experiments:
E. coli KA780 [1] = experiment: Broth microdilution MIC and MBC; format: cell-based; conditions: Escherichia coli; for MIC: KA780, 24 h; for MBC: KA780, read-out: MBC/MIC
C. tropicalis KA205 [2] = experiment: Broth microdilution MIC and MFC; format: cell-based; conditions: Candida tropicalis; for MIC: KA205, 24 h; for MFC: KA205, read-out: MFC/MIC
E. faecalis KA247 [3] = experiment: Agar well-diffusion, inhibition zone; format: cell-based, Enterococcus faecalis; conditions: for zone of inhibition at 10 µM: Enterococcus faecalis, KA247, read-out: Average diameter of inhibition zone (ZI)
Method in brief: (§1)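 Clinical MDR isolates from complicated UTI patients. Suspensions were made in Tryptic Soya and Sabouraud broths from subcultures on Tryptic Soya and Sabouraud agar plates. Agar well diffusion followed CLSI guidelines, with test compounds applied at 10 μM in DMSO. Fosfomycin and fluconazole were positive controls and DMSO the negative control. Zone diameters were read in mm, in triplicate.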

P. mirabilis KA320 [4] = experiment: Broth microdilution MIC and MBC; format: cell-based; conditions: Proteus mirabilis; for MIC: KA320, 24 h; for MBC: KA320, read-out: MBC/MIC
S. aureus KA112 [5] = experiment: Broth microdilution MIC and MBC; format: cell-based; conditions: Staphylococcus aureus; for MIC: KA112, 24 h; for MBC: KA112, read-out: MBC/MIC
P. mirabilis KA320 [6] = experiment: Agar well-diffusion, inhibition zone; format: cell-based, Proteus mirabilis; conditions: for zone of inhibition at 10 µM: Proteus mirabilis, KA320, read-out: Average diameter of inhibition zone (ZI)
Method in brief: as §1

C. tropicalis KA205 [7] = experiment: Agar well-diffusion, inhibition zone; format: cell-based, Candida tropicalis
Method in brief: as §1

E. coli KA780 [8] = experiment: Agar well-diffusion, inhibition zone; format: cell-based, Escherichia coli; conditions: for zone of inhibition at 10 µM: Escherichia coli, KA780, read-out: Average diameter of inhibition zone (ZI); for Average diameter of inhibition zone (ZI): 10 μM (DMSO), mean of three ± SEM
Method in brief: as §1

C. albicans KA205 [9] = experiment: Broth microdilution MIC and MFC; format: cell-based; conditions: Candida albicans; for MIC: KA205, 24 h; for MFC: KA205, read-out: MFC/MIC
E. faecalis KA247 [10] = experiment: Broth microdilution MIC and MBC; format: cell-based; conditions: Enterococcus faecalis, KA247, 24 h
S. aureus KA112 [11] = experiment: Agar well-diffusion, inhibition zone; format: cell-based, Staphylococcus aureus; conditions: for zone of inhibition at 10 µM: Staphylococcus aureus, KA112, read-out: Average diameter of inhibition zone (ZI)
Method in brief: as §1

C. albicans KA205 [12] = experiment: Agar well-diffusion, inhibition zone; format: cell-based, Candida albicans
Method in brief: as §1

[13] = tested on: BNL: mouse normal liver cells; experiment: SRB cytotoxicity assay on normal cells; format: cell-based
Method in brief: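 Mouse normal liver BNL cells were grown in DMEM with 10% heat-inactivated FBS, penicillin and streptomycin, at 37 °C in 5% CO2. […] SRB assay: 10% TCA fixation at 4 °C for 1 h, 0.4% SRB for 10 min at room temperature, 1% acetic acid washes, 10 mM Tris solubilisation, absorbance at 540 nm. Mean of three, with SD.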

[14] = tested on: MDR bacterial and fungal isolates; experiment: Broth microdilution MIC/MBC/MFC, whole panel; format: cell-based; conditions: bactericidal/fungicidal if MBC or MFC not greater than four times the MIC
E. coli MurA enzyme = E. coli MurA enzyme (Escherichia coli, UniProt P0A749); experiment: MurA enzyme inhibition assay; format: biochemical; conditions: for remaining activity at 100 µM: read-out: RA (residual activity), at 100 μM
Sequence of E. coli MurA enzyme (P0A749 whole entry): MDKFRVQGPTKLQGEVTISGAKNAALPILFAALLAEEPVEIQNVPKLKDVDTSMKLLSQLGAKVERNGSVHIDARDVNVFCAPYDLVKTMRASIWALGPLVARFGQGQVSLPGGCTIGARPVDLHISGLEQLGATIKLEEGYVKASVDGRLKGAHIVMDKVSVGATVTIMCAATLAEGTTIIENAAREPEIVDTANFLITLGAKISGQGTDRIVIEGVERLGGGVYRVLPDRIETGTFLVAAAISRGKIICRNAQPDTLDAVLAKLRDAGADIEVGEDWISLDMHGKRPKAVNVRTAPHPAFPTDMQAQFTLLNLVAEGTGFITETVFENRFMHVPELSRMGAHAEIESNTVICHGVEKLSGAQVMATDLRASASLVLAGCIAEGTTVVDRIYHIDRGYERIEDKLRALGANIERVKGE

[15] = tested on: fosfomycin-resistant (FO-R) E. coli KA780; experiment: SEM of outer membrane integrity; format: cell-based; conditions: at MIC, compared with DMSO
[16] = Physical and chemical stability after gamma irradiation; format: physicochemical; conditions: gamma radiation 3.0 kGy to 20.0 kGy
Method in brief: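 Compound powders in sterile tubes were irradiated by a 60Co source at 3.0, 5.0, 7.0, 10.0, 15.0 and 20.0 kGy, at a dose rate of 0.9 kGy h−1. Non-irradiated and irradiated samples were checked for physical and chemical changes by UV-VIS spectrophotometry at 560 nm.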

E. coli KA780 [17] = experiment: Checkerboard microdilution synergy with fosfomycin; format: cell-based, Escherichia coli
S. aureus KA112 [18] = experiment: Checkerboard microdilution synergy with fosfomycin; format: cell-based, Staphylococcus aureus
P. mirabilis KA320 [19] = experiment: Checkerboard microdilution synergy with fosfomycin; format: cell-based, Proteus mirabilis
fungal isolates = experiment: Time-kill kinetics, fungal isolates; format: cell-based; conditions: at MIC
Method in brief: (§2)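 Untreated organisms served as controls. Bacteria were sampled at 0, 2, 4, 6, 8, 12, 18 and 24 h, and fungi at 0, 2, 4, 6, 8, 18, 24 and 48 h. Counts were made by plate count and plotted as log10 CFU mL−1 versus time.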

bacterial isolates = experiment: Time-kill kinetics, bacterial isolates; format: cell-based; conditions: at MIC
Method in brief: as §2

MDR microbial isolates = experiment: Time-kill kinetics, whole panel; format: cell-based; conditions: all pathogenic isolates
Method in brief: as §2

C. tropicalis KA205 [20] = experiment: Checkerboard microdilution synergy with fluconazole; format: cell-based, Candida tropicalis
E. faecalis KA247 [21] = experiment: Checkerboard microdilution synergy with fosfomycin; format: cell-based, Enterococcus faecalis
[22] = 10 μM (DMSO), mean of three ± SEM

Nc1nc2c(-c3ccc([N+](=O)[O-])cc3)nn(-c3ccccc3)c2s1 [Compound 2, 3-(4-nitrophenyl)-1-phenyl-1H-pyrazolo[4,3-d]thiazol-5-amine]
MIC (E. coli KA780 [1]): 4 µg/mL (≈ 11.9 µM) | MBC (E. coli KA780 [1]): 0.5 µg/mL (≈ 1.48 µM) | MIC (C. tropicalis KA205 [2]): 1 µg/mL (≈ 2.96 µM) | MFC (C. tropicalis KA205 [2]): 2 µg/mL (≈ 5.93 µM) | zone of inhibition at 10 µM (E. faecalis KA247 [3]): 17 mm | MIC (P. mirabilis KA320 [4]): 8 µg/mL (≈ 23.7 µM) | MBC (P. mirabilis KA320 [4]): 1 µg/mL (≈ 2.96 µM) | MIC (S. aureus KA112 [5]): 8 µg/mL (≈ 23.7 µM) | MBC (S. aureus KA112 [5]): 0.5 µg/mL (≈ 1.48 µM) | zone of inhibition at 10 µM (P. mirabilis KA320 [6]): 16 ± 0.79 mm | zone of inhibition at 10 µM (C. tropicalis KA205 [7]; Candida tropicalis, KA205, read-out: Average diameter of inhibition zone (ZI)): 16 ± 0.63 mm | zone of inhibition at 10 µM (E. coli KA780 [8]): 17 ± 0.62 mm | MIC (C. albicans KA205 [9]): 1 µg/mL (≈ 2.96 µM) | MFC (C. albicans KA205 [9]): 0.5 µg/mL (≈ 1.48 µM) | MIC (E. faecalis KA247 [10]): 8 µg/mL (≈ 23.7 µM) | zone of inhibition at 10 µM (S. aureus KA112 [11]): 17 ± 0.39 mm | zone of inhibition at 10 µM (C. albicans KA205 [12]; Candida albicans, KA205, read-out: Average diameter of inhibition zone (ZI)): 17 ± 0.16 mm

COc1cccc2c1C(=O)c1c(O)c3c(c(O)c1C2=O)C[C@@](O)(C(=O)CO)C[C@@H]3O[C@H]1C[C@H](N)[C@H](O)[C@H](C)O1 [DOX, Doxorubicin, reference compound]
IC50 [13]: 14.7 µM

C[C@@H]1O[C@@H]1P(=O)(O)O [FO, fosfomycin, reference compound]
MIC (E. coli KA780 [1]): 256 µg/mL (≈ 1850 µM) | MBC (E. coli KA780 [1]): 1 µg/mL (≈ 7.24 µM) | bactericidal/fungicidal effect [14]: bactericidal and fungicidal activities | zone of inhibition at 10 µM (E. faecalis KA247 [3]): 17 ± 0.34 mm | MIC (P. mirabilis KA320 [4]): 16 µg/mL (≈ 116 µM) | MBC (P. mirabilis KA320 [4]): 1 µg/mL (≈ 7.24 µM) | IC50 (E. coli MurA enzyme; IC50, preincubation 0 min): 52 ± 0.33 µM | IC50 (E. coli MurA enzyme; IC50, preincubation 10 min): 12.7 µM | RA (residual activity) (E. coli MurA enzyme; at 100 μM, preincubation 0 min): 52 ± 0.55% | remaining activity at 100 µM (E. coli MurA enzyme; preincubation 0 min): < 60% | remaining activity at 100 µM (E. coli MurA enzyme; preincubation 10 min): 10 ± 0.92% | MIC (S. aureus KA112 [5]): 8 µg/mL (≈ 57.9 µM) | MBC (S. aureus KA112 [5]): 0.4 µg/mL (≈ 2.9 µM) | zone of inhibition at 10 µM (P. mirabilis KA320 [6]): 19 ± 0.13 mm | Average diameter of inhibition zone (ZI) (E. coli KA780 [8]): 11 ± 0.23 mm | zone of inhibition at 10 µM (E. coli KA780 [8]): 11 mm | MIC (E. faecalis KA247 [10]): 8 µg/mL (≈ 57.9 µM) | zone of inhibition at 10 µM (S. aureus KA112 [11]): 18 ± 0.32 mm

O=[N+]([O-])c1ccc(-c2nn(-c3ccccc3)c3sc(NC(c4ccccc4O)P(=O)(Oc4ccccc4)Oc4ccccc4)nc23)cc1 (stereo not shown) [Compound 5a, Diphenyl((2-hydroxyphenyl)((3-(4-nitrophenyl)-1-phenyl-1H-pyrazolo[4,3-d]thiazol-5-yl)amino)methyl)phosphonate]
MIC (E. coli KA780 [1]): 0.06 µg/mL (≈ 0.0888 µM) | MBC (E. coli KA780 [1]): 0.5 µg/mL (≈ 0.74 µM) | effect on outer membrane (SEM image) [15]: perturbation in the membrane and distinct ruptures of the OM integrity | MIC (C. tropicalis KA205 [2]): 0.125 µg/mL (≈ 0.185 µM) | MFC (C. tropicalis KA205 [2]): 1 µg/mL (≈ 1.48 µM) | Average diameter of inhibition zone (ZI) (E. faecalis KA247 [3]; [22]): 24 ± 0.20 mm | MIC (P. mirabilis KA320 [4]): 0.125 µg/mL (≈ 0.185 µM) | MBC (P. mirabilis KA320 [4]): 0.5 µg/mL (≈ 0.74 µM) | physical changes (odor, color, clarity, solubility, and form) after irradiation [16]: no changes occurred | stability of the chemical structure after irradiation ([16]; UV-VIS spectrophotometer): confirmed the stability of the chemical structure | combination effect (E. coli KA780 [17]): S (FICI ≤ 0.5 (synergism)) | Fractional inhibitory concentration index (ΣFICI) (E. coli KA780 [17]; combination with fosfomycin): 0.25 | combination effect (S. aureus KA112 [18]): S (FICI ≤ 0.5 (synergism)) | Fractional inhibitory concentration index (ΣFICI) (S. aureus KA112 [18]; combination with fosfomycin): 0.25 | combination effect (P. mirabilis KA320 [19]): S (FICI ≤ 0.5 (synergism)) | Fractional inhibitory concentration index (ΣFICI) (P. mirabilis KA320 [19]; combination with fosfomycin): 0.5 | IC50 (E. coli MurA enzyme; IC50, preincubation 0 min): 41 µM | IC50 (E. coli MurA enzyme; IC50, preincubation 10 min): 3.8 µM | remaining activity at 100 µM (E. coli MurA enzyme; preincubation 10 min): 0% | time of maximum killing rate / maximum reduction in cell counts (fungal isolates): 16 h | MIC (S. aureus KA112 [5]): 0.06 µg/mL (≈ 0.0888 µM) | MBC (S. aureus KA112 [5]): 0.5 µg/mL (≈ 0.74 µM) | time of maximum killing rate (bacterial isolates): 6 h | IC50 [13]: > 100 µM | microbial reduction relative to the initial inoculum (MDR microbial isolates): ≥ 3 log10 | combination effect (C. tropicalis KA205 [20]): S (FICI ≤ 0.5 (synergism)) | Fractional inhibitory concentration index (ΣFICI) (C. tropicalis KA205 [20]; combination with fluconazole): 0.5 | Average diameter of inhibition zone (ZI) (P. mirabilis KA320 [6]; [22]): 23 ± 0.44 mm | Average diameter of inhibition zone (ZI) (C. tropicalis KA205 [7]; [22]): 22 ± 0.43 mm | Average diameter of inhibition zone (ZI) (E. coli KA780 [8]): 25 ± 0.28 mm | MIC (C. albicans KA205 [9]): 0.125 µg/mL (≈ 0.185 µM) | MFC (C. albicans KA205 [9]): 0.5 µg/mL (≈ 0.74 µM) | MIC (E. faecalis KA247 [10]): 0.125 µg/mL (≈ 0.185 µM) | combination effect (E. faecalis KA247 [21]): S (FICI ≤ 0.5 (synergism)) | Fractional inhibitory concentration index (ΣFICI) (E. faecalis KA247 [21]; combination with fosfomycin): 0.5 | Average diameter of inhibition zone (ZI) (S. aureus KA112 [11]; [22]): 24 ± 0.51 mm | Average diameter of inhibition zone (ZI) (C. albicans KA205 [12]; [22]): 22 ± 0.76 mm
